Among the data in ChEMBL document CHEMBL5338787, “Discovery of Novel Bruton's Tyrosine Kinase PROTACs with Enhanced Selectivity and Cellular Efficacy” (J Med Chem, 2023) are Activity, DC50 and Emax values, retold here.

Common to all, as to assay type: cell-based
Assay [1] deals with T1, Tyrosine-protein kinase BAZ1B (Homo sapiens) (UniProt Q9UIG0).
T1 sequence (whole entry): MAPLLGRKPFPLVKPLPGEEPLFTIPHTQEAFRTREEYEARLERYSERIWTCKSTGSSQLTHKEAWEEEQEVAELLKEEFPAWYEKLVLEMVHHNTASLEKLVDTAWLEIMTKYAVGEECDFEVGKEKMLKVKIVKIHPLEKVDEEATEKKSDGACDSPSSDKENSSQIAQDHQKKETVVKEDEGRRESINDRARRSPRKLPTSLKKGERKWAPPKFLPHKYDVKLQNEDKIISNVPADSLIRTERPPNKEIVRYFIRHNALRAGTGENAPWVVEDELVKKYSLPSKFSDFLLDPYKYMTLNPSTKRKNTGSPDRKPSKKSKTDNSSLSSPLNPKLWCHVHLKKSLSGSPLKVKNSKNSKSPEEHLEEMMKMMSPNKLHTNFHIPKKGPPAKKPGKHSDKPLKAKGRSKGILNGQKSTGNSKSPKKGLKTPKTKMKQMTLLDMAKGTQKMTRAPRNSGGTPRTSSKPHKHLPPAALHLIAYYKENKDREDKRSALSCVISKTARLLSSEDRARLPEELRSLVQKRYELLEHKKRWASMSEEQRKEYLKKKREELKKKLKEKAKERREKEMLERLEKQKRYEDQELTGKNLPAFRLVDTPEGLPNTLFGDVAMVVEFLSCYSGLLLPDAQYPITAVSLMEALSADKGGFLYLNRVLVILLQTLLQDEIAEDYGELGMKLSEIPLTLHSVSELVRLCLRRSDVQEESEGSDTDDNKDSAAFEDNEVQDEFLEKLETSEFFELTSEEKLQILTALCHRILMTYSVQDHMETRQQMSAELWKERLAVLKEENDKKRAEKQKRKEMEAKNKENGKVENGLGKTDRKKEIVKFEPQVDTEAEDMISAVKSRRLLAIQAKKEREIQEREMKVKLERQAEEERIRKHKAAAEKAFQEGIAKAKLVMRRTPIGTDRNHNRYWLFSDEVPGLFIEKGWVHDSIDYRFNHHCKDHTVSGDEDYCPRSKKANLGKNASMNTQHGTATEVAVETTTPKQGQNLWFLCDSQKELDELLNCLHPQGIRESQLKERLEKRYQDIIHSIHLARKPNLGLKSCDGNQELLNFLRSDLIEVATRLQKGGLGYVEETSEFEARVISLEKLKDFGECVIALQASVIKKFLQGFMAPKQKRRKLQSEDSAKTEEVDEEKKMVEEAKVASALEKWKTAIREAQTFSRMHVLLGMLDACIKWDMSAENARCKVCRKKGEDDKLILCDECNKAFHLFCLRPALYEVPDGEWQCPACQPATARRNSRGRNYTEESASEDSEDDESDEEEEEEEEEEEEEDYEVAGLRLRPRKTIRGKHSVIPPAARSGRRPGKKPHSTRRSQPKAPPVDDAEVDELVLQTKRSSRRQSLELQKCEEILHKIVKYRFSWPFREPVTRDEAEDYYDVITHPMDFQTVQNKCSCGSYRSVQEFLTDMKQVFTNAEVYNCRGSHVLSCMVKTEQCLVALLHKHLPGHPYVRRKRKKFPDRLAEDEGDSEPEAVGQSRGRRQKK
The experiment in a line: Degradation of BAZ1B in human TMD8 cells by measuring protein level at 111 nM for 6 hrs using label free proteomic analysis. Put shortly: (§1)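 TMD8 cells (2 × 10^6) given 111 nM or DMSO for 6 h in duplicate. Lysed in 5% SDS/50 mM TEAB pH 8.5. 200 μg protein reduced (10 mM DTT, 55 °C, 30 min), alkylated (50 mM iodoacetamide), S-Trap processed, then LC-MS/MS. Label-free matched-peptide quantitation against DMSO, human UniProt; Benjamini–Hochberg-corrected p-values.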

For assay [2], the target named is Non-receptor tyrosine-protein kinase TYK2 (Homo sapiens) (UniProt P29597). The experiment in a line: Degradation of TYK2 in human TMD8 cells by measuring protein level at 111 nM for 6 hrs using label free proteomic analysis. Put shortly: as §1
The target in assay [3] is Tyrosine-protein kinase CSK (Homo sapiens) (UniProt P41240). The experiment in a line: Degradation of CSK in human TMD8 cells by measuring protein level at 111 nM for 6 hrs using label free proteomic analysis. In short, it runs like this: as §1
The target of assay [4] is DNA-binding protein Ikaros (Homo sapiens) (UniProt Q13422). The experiment in a line: Degradation of IKZF1 in human TMD8 cells by measuring protein level at 111 nM for 6 hrs using label free proteomic analysis. Put shortly:
as §1

The target of assay [5] is Zinc finger protein Aiolos (Homo sapiens) (UniProt Q9UKT9). The experiment in a line: Degradation of IKZF3 in human TMD8 cells by measuring protein level at 111 nM for 6 hrs using label free proteomic analysis. Put shortly: as §1
Sequence of Zinc finger protein Aiolos (Homo sapiens) (Q9UKT9 whole entry): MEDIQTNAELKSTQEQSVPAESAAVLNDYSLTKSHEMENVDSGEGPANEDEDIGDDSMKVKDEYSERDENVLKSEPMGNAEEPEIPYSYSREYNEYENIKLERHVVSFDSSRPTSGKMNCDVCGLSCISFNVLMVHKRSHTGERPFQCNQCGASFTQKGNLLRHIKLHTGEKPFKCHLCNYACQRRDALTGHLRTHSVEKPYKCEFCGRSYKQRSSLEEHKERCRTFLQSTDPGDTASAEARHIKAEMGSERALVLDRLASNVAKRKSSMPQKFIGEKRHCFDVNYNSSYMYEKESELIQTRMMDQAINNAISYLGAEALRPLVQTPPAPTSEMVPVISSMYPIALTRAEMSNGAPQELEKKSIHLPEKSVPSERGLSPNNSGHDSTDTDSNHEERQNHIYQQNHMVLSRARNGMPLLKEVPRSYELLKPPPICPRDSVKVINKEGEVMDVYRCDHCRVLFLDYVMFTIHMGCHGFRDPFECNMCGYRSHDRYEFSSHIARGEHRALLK
Assay [6] addresses Tyrosine-protein kinase Fes/Fps (Homo sapiens) (UniProt P07332). The experiment in a line: Degradation of Fes/Fps in human TMD8 cells by measuring protein level at 111 nM for 6 hrs using label free proteomic analysis. In short, it runs like this:
as §1

Assay [7] addresses T2, Protein cereblon/Tyrosine-protein kinase BTK (Homo sapiens, UniProt Q06187+Q96SW2). The experiment in a line: PROTAC activity at BTK/CRBN protein protein interaction in human Ramos cell assessed as degradation of BTK incubated for 17 hrs measured by Western blot analysis. Put shortly:
(§2)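 Ramos or JeKo-1 cells (2 × 10^6 per well) were exposed for 17 h to 3000–0.15 nM PROTAC in 3-fold steps. Cells were lysed and analysed by western blot, with BTK normalised to β-actin. DC50 and Dmax come from the dose-response; DC50 is the mean ± SD of two independent experiments.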
Target sequence in this assay (Q06187 whole entry): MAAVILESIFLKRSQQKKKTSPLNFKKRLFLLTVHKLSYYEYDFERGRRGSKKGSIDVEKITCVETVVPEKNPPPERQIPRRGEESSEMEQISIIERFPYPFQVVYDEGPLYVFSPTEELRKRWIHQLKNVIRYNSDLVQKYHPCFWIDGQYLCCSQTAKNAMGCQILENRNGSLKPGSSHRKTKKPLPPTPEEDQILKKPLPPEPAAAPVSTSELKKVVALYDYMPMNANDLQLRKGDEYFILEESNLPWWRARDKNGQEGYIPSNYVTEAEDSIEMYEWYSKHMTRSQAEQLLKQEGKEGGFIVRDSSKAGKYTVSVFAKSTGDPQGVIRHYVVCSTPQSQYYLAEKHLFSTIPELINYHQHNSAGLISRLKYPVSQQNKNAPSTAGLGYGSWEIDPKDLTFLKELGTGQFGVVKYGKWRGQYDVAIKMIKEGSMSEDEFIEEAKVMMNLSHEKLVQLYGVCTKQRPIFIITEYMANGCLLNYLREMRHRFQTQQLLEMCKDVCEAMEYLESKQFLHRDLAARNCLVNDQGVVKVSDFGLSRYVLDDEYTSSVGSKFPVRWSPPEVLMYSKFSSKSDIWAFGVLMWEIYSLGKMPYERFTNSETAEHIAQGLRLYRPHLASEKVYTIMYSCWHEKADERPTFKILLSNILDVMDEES
Target sequence in this assay (Q96SW2 whole entry): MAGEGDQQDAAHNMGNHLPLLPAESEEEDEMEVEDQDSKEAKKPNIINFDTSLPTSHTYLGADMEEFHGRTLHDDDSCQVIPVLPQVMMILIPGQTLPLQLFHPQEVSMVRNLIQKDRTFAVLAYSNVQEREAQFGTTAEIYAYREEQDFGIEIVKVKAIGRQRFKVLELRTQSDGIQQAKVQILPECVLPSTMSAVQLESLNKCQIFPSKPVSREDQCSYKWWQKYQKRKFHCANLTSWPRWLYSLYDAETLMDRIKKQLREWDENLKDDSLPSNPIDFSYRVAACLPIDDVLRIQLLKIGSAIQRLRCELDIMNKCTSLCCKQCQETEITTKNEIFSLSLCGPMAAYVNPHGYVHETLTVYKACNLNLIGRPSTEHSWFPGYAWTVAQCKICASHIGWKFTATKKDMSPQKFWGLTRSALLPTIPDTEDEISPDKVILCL

The target in assay [8] is Tyrosine-protein kinase HCK (Homo sapiens) (UniProt P08631). The experiment in a line: Degradation of HCK in human TMD8 cells by measuring protein level at 111 nM for 6 hrs using label free proteomic analysis. Put shortly:
as §1

The target in assay [9] is Tyrosine-protein kinase FRK (Homo sapiens) (UniProt P42685). The experiment in a line: Degradation of FRK in human TMD8 cells by measuring protein level at 111 nM for 6 hrs using label free proteomic analysis. In short, it runs like this: as §1
Sequence of Tyrosine-protein kinase FRK (Homo sapiens) (P42685 whole entry): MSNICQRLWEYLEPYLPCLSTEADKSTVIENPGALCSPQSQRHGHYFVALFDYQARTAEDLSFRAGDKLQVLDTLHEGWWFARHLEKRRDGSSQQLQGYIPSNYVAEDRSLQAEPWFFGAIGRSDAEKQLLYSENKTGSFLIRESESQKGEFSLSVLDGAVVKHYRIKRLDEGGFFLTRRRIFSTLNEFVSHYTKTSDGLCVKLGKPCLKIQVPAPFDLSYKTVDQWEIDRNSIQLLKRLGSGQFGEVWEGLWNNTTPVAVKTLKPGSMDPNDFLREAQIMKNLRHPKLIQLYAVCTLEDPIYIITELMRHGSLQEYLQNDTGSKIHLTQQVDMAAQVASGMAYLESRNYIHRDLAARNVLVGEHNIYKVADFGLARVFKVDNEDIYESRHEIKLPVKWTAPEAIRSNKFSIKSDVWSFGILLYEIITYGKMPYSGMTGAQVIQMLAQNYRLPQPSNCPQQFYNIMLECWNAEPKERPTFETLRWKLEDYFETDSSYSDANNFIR
Assay [10] has as its target T2, Protein cereblon/Tyrosine-protein kinase BTK. The experiment in a line: PROTAC activity at BTK/CRBN protein protein interaction in human JeKo-1 cell assessed as degradation of BTK incubated for 17 hrs measured by Western blot analysis. Put shortly:
as §2
Target sequence in this assay (Q06187 whole entry): as the sequence (Q06187 whole entry) above
Target sequence in this assay (Q96SW2 whole entry): as the sequence (Q96SW2 whole entry) above

Assay [11] addresses Eukaryotic peptide chain release factor GTP-binding subunit ERF3A (Homo sapiens) (UniProt P15170). The experiment in a line: Degradation of […] in human TMD8 cells by measuring protein level at 111 nM for 6 hrs using label free proteomic analysis. Put shortly: as §1
Assay [12] has as its target T2, Protein cereblon/Tyrosine-protein kinase BTK. The experiment in a line: PROTAC activity at BTK/CRBN protein protein interaction in human Ramos cell assessed as degradation of BTK incubated for 17 hrs measured by Western blot analysis relative to control. Put shortly: as §2
Target sequence in this assay (Q06187 2-659 limits assumed): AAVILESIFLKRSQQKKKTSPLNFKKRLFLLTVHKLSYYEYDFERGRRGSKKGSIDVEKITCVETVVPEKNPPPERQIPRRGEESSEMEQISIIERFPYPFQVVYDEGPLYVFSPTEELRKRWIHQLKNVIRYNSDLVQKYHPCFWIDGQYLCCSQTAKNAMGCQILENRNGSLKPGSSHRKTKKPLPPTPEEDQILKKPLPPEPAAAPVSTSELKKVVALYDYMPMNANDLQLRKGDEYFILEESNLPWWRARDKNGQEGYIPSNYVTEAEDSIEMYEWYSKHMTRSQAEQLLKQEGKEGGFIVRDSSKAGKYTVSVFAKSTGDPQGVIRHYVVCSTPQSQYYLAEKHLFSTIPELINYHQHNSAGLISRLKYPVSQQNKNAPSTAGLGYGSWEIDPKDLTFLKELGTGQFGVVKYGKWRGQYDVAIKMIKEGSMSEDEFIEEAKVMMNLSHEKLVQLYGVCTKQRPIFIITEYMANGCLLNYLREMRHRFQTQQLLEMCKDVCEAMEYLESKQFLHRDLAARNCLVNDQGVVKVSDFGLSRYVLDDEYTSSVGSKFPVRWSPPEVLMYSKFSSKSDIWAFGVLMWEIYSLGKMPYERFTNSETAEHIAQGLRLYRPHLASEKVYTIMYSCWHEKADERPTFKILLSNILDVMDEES
Target sequence in this assay (Q96SW2 whole entry partner): as the sequence (Q96SW2 whole entry) above
Assay [13] has the same target. The experiment in a line: PROTAC activity at BTK/CRBN protein protein interaction in human JeKo-1 cell assessed as degradation of BTK incubated for 17 hrs measured by Western blot analysis relative to control. In short, it runs like this:
as §2
Target sequence in this assay (Q06187 2-659 limits assumed): as the sequence (Q06187 2-659 limits assumed) above
Target sequence in this assay (Q96SW2 whole entry partner): as the sequence (Q96SW2 whole entry) above

Assay [14] deals with Tyrosine-protein kinase Lyn (Homo sapiens) (UniProt P07948). The experiment in a line: Degradation of LYN in human TMD8 cells by measuring protein level at 111 nM for 6 hrs using label free proteomic analysis. Put shortly:
as §1

Each structure is given as a SMILES string. Calls of active or inactive are those of the source. No cut-off for these calls is given here.

Sequence of Eukaryotic peptide chain release factor GTP-binding subunit ERF3A (Homo sapiens) (P15170 whole entry): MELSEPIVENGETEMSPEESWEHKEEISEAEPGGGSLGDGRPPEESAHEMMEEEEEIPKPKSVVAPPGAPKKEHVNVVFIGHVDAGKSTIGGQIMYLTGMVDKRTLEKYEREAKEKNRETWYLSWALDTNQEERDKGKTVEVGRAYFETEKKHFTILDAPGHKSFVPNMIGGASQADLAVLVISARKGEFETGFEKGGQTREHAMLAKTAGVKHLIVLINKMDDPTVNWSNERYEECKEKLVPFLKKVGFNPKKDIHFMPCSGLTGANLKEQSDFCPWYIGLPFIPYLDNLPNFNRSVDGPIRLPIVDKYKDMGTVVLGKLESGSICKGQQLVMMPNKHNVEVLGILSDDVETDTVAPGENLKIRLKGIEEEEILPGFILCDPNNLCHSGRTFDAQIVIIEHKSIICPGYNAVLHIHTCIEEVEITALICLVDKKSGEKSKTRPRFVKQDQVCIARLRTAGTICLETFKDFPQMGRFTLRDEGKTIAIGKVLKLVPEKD
Sequence of Tyrosine-protein kinase Lyn (Homo sapiens) (P07948 2-512 limits assumed): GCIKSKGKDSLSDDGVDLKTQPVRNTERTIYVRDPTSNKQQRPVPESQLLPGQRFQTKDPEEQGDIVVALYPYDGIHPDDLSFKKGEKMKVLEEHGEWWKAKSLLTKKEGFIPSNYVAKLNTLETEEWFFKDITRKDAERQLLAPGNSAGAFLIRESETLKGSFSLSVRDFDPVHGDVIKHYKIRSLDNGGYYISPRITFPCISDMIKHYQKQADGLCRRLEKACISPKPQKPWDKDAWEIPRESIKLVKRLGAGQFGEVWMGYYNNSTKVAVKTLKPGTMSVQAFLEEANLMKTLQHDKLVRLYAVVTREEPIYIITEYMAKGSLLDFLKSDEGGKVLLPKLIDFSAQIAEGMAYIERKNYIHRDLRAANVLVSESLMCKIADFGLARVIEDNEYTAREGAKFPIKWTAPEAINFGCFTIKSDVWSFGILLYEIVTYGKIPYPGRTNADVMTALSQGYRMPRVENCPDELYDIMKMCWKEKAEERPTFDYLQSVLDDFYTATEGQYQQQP
Sequence of DNA-binding protein Ikaros (Homo sapiens) (Q13422 whole entry): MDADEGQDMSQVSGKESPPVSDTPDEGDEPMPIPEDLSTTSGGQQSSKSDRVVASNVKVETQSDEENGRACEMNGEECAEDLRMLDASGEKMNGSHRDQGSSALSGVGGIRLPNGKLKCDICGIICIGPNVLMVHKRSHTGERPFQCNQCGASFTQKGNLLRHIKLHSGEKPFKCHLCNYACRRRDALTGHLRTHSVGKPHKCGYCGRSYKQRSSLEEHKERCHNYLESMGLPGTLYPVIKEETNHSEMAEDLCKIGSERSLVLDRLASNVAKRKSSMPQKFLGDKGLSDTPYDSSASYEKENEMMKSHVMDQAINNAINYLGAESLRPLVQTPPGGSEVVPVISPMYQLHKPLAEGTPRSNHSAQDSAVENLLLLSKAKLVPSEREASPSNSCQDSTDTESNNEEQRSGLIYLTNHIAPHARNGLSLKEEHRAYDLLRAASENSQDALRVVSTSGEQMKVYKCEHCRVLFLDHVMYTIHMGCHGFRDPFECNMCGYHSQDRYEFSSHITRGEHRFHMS

Turning to `C[C@H]1CN(C(=O)CNc2cccc3c2C(=O)N(C2CCC(=O)NC2=O)C3=O)CCN1c1ccc(Nc2cc(-c3ccnc(N4CCn5c(cc6c5CC(C)(C)C6)C4=O)c3CO)cn(C)c2=O)nc1` (stereo partly drawn), the outcome in assay [1], in [2], in assay [3], in [6], in assay [8] and in [9] was inactive. Further, the result in assay [11] and in [14] was inactive. Besides, the result in assay [4] and in [5] was Active. Besides, the figures for the DC50 in assay [7] and in [10] were 0.5 nM and 0.6 nM, respectively. Besides, the Emax in [12] worked out at 97.1%; in assay [13], 95.7%.

As to `C[C@H]1CN(C(=O)COc2cccc3c2C(=O)N(C2CCC(=O)NC2=O)C3=O)CCN1c1ccc(Nc2cc(-c3ccnc(N4CCn5c(cc6c5CC(C)(C)C6)C4=O)c3CO)cn(C)c2=O)nc1` (stereo partly drawn), the result in assay [1], in [2], in [3], in assay [4], in assay [5] and in assay [6] was inactive. Moreover, the outcome in assay [8], in [9], in [11] and in assay [14] was inactive. Further, the values for the DC50 in assay [7] and in assay [10] were 1.7 nM and 3.1 nM, respectively. In addition, the results for the maximum response (Emax) in assay [12] and in assay [13] were 96.2% and 97%, respectively.
